# Active and inactive are the calls of the source. No cut-off for these calls is given here.
# How the values were obtained:
# microRNA 122 [1] = assay: Inhibition of miR-122 in human Huh-7 cells expressing renilla luciferase gene assessed as relative luciferase unit after 48 hrs by dual luciferase assay relative to control; format: cell-based; design: concentration or dose not given beside the values
# In short: (§1)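 Huh7-miR122 stable line (miR-122 site in the Renilla luciferase 3′ UTR, kept in 500 μg/mL G418), seeded 15,000/well. After overnight incubation, treated 48 h with compound or DMSO (0.1% final) in triplicate. Renilla and firefly read by dual luciferase; Renilla normalized to firefly. Dose–response used for EC50.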
# Renilla = assay: Inhibition of recombinant renilla luciferase at 10 uM using coelenterazine as substrate incubated for 10 mins by luminescence based microplate reader analysis relative to control; values are per cent of control
# [2] = Effect on non-miR-122 pathway in human Huh-7 cells harboring psi-check empty vector assessed as increase in luminescence at 10 uM after 48 hrs by dual luciferase assay relative to control; format: functional
# In short: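 Huh7 cells transfected with psiCHECK-empty reporter (miR-122 site replaced by a non-targeted linker) for 2 h. Medium then replaced with compound at 10 μM or DMSO (0.1% final), in triplicate. Renilla/firefly read by dual luciferase after 48 h, normalized to DMSO. At least three independent experiments, mean ± SD.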
# HEK293 = assay: Inhibition of […] (unknown origin) transfected in HEK293 cells coexpressing CYP26A1 assessed as reduction in luciferase expression at 25 uM after 48 hrs dual luciferase assay; format: cell-based; settings: Homo sapiens
# In short: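 HEK293T cells (no endogenous HNF4α) co-transfected for 4 h with CYP26A1 promoter–firefly luciferase reporter, HNF4α expression plasmid and Renilla control plasmid. Then treated 48 h with 25 μM compound or DMSO (0.25% final). Read by dual luciferase assay, normalized to DMSO.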
# [3] = Binding affinity to recombinant C-terminal His-tagged […] (147 to 377 residues) (unknown origin) expressed in Escherichia coli by spectrofluorometer analysis; design: species or system Homo sapiens
# In short: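 His-tagged HNF4α ligand-binding domain (aa 147–377) expressed and purified from E. coli. 200 nM protein in PBS pH 7.4 titrated with increasing compound at 25 °C. Intrinsic Trp/Tyr fluorescence read at 330 nm (excitation 280 nm), corrected for buffer and ligand alone. Intensity change versus concentration fitted to Hill equation for KD. Two independent experiments.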
# Huh-7 [4] = assay: Cytotoxicity against human Huh-7 cells assessed as reduction in cell viability at 10 to 25 uM after 48 hrs by XTT assay; format: toxicity, cell-based; settings: huh-7, 48 h, dose 10-25 µM
# In short: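 Huh7 cells given compound for 48 h, then XTT reagent activated with menadione. Absorbance at 450 nm minus 630 nm read immediately and after 4 h; viability taken as the difference between the two readings.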
# microRNA 122 [5] = assay: Inhibition of miR-122 in human Huh-7 cells assessed as reduction in mature miR-122 levels at 25 uM after 48 hrs by RT-qPCR analysis; format: cell-based
# In short: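 Huh7 cells treated 48 h with 25 μM compound or 0.1% DMSO, then total RNA isolated. 15 ng reverse-transcribed with TaqMan miRNA RT primers for miR-122 or RNU19. TaqMan qPCR run over 40 cycles in triplicate. Relative level from 2^−ΔΔCt versus RNU19 and DMSO. Three independent experiments.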
# microRNA 122 [6] = assay: Inhibition of miR-122 in human Huh-7 cells assessed as reduction in primary miR-122 expression at 25 uM incubated for 48 hrs by RT-qPCR analysis; format: cell-based
# In short: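 Huh7 cells treated 48 h with 25 μM compound or 0.1% DMSO. 50 ng total RNA reverse-transcribed with iScript. TaqMan qPCR run for pri-miR-122 and GAPDH in triplicate. Relative level from 2^−ΔΔCt normalized to GAPDH and DMSO. Three independent experiments.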
# Huh-7 [7] = assay: Inhibition of pGL3-miR-122 (unknown origin) promotor activity transfected in Huh-7 cells harboring AP-1 mutant assessed as reduction in luciferase activity at 25 uM after 48 hrs by Bright-glo luciferase assay; format: cell-based
# In short: (§2)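 Huh7 cells transfected 3 h with pGL3-miR122 promoter–firefly reporter, parent or with transcription-factor site mutated/deleted. Then treated 48 h with 25 μM compound or 0.1% DMSO, in triplicate. Read by Bright-Glo luminescence; XTT viability assayed in parallel. Luminescence divided by viability, normalized to DMSO per reporter. Three independent experiments.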
# Huh-7 [8] = assay: Inhibition of pGL3-miR-122 (unknown origin) promotor activity transfected in Huh-7 cells harboring HNF4alpha mutant by measuring reversal of mir-122 activity at 25 uM after 48 hrs by Bright-glo luciferase assay; format: cell-based; in short: as §2
# Hepatitis C virus = assay: Antiviral activity against HCV infected in human Huh7.5 cells assessed as reduction in viral RNA expression at 10 uM pretreated for 1 hr followed by viral infection and measured after 48 hrs by RT-qPCR analysis; format: functional, Hepacivirus hominis; design: scale not given: the % may be the effect or the level left; settings: time 49 hrs
# In short: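 Huh7.5 cells pretreated 1 h with compound (10 μM) or DMSO, then infected with HCV (MOI 0.5) in compound-containing DMEM; medium replaced with compound medium at 5 h post-infection. At 48 h post-infection, RNA extracted. HCV and 18S RNA copy numbers quantified by RT-qPCR against standards. HCV RNA normalized to 18S, then to DMSO control.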
# Huh-7 [9] = assay: Inhibition of pGL3-miR-122 (unknown origin) promotor activity transfected in Huh-7 cells harboring HNF3beta mutant assessed as reduction in luciferase activity at 25 uM after 48 hrs by Bright-glo luciferase assay; format: cell-based; in short: as §2
# microRNA 122 [10] = assay: Inhibition of miR-122 in human Huh-7 cells expressing renilla luciferase gene after 48 hrs by dual luciferase assay; format: cell-based; in short: as §1
# Huh-7 [11] = assay: Inhibition of pGL3-miR-122 (unknown origin) promotor activity transfected in Huh-7 cells harboring HNF1alpha mutant assessed as reduction in luciferase activity at 25 uM after 48 hrs by Bright-glo luciferase assay; format: cell-based; in short: as §2
# microRNA 122 [12] = assay: Inhibition of miR-122 in human Huh-7 cells assessed as reduction in E-cadherin expression at 25 uM incubated for 48 hrs by Western blot analysis; format: cell-based
# In short: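 Huh7 cells treated 48 h at 37 °C with compound or DMSO (0.1% final), then lysed and run on 10% SDS-PAGE. Transferred to PVDF, blocked in 5% BSA/TBST. Probed overnight at 4 °C with anti-E-cadherin or anti-GAPDH (1:1000), then HRP anti-rabbit (1:2500), and detected by chemiluminescence. GAPDH used as internal control.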
# Huh-7 [13] = assay: Inhibition of pGL3-miR-122 (unknown origin) promotor activity transfected in Huh-7 cells harboring HNF6 mutant assessed as reduction in luciferase activity at 25 uM after 48 hrs by Bright-glo luciferase assay; format: cell-based; in short: as §2
# Huh-7 [14] = assay: Inhibition of pGL3-miR-122 (unknown origin) promotor activity transfected in human Huh-7 cells at 25 uM after 48 hrs by Bright-glo luciferase assay; format: cell-based; in short: as §2
SMILES,Activity (microRNA 122 [1]) [%],residual activity (Renilla) [%],also measured
COc1cc(C)c(C(C)C)cc1S(=O)(=O)n1ccc(C)c1,57,87,–
C#CCOc1cc(C)c(C(C)C)cc1S(=O)(=O)n1cnc(C)c1,50,97,–
COc1cc(C)c(C)cc1S(=O)(=O)n1cnc(C)c1,32,–,–
COc1cc(C)c(C(C)C)cc1S(=O)(=O)N(C)c1cccc(C)c1,122,78,Activity [2]: 103%
COc1cc(C)c(C(C)C)cc1S(=O)(=O)N(C)c1ccc(C)cc1,82,100,Activity [2]: 218%
COc1cc(C)c(C(C)C)cc1S(=O)(=O)N(C)c1cccc(C)n1,107,100,Activity [2]: 117%
COc1cc(C)c(C(C)C)cc1S(=O)(=O)n1ccc(C)n1,44,–,–
COc1cc(C)c(C(C)C)cc1S(=O)(=O)N(C)c1ccccn1,89,100,Activity [2]: 88%
COc1cc(C)c(C(C)C)cc1S(=O)(=O)n1cnc(-c2ccccc2)c1,35,–,–
COc1cc(C)c(C(C)C)cc1S(=O)(=O)n1cnc(Cl)c1Cl,4,–,–
COc1cc(C)c(C(C)C)cc1S(=O)(=O)n1ccc2ccccc21,55,94,–
COc1cc(C)c(C(C)C)cc1S(=O)(=O)N(C)C,42,–,–
COc1cc(C)c(C(C)C)cc1S(=O)(=O)n1cccc1,29,–,–
Cc1ccc([N+](=O)[O-])cc1S(=O)(=O)n1c(C)nc2ccccc21,–,–,inhibition (HEK293): 50%; Kd [3]: 832 nM
COc1cc(C)c(C(C)C)cc1S(=O)(=O)N(C)c1ncccc1C,64,100,Activity [2]: 87%
COc1cc2c(cc1S(=O)(=O)n1cnc(C)c1)CCCC2,33.3,–,–
COc1cc(C)c(C(C)C)cc1S(=O)(=O)N(C)c1cc(C)ccc1C,77,100,Activity [2]: 245%

SMILES,Activity (microRNA 122 [1]) [%],residual activity (Renilla) [%],also measured
COc1cc(C)c(C(C)C)cc1S(=O)(=O)n1ccnc1,33,–,–
CCNS(=O)(=O)c1cc(C(C)C)c(C)cc1OC,42,–,–
COc1cc(C)c(C(C)C)cc1S(=O)(=O)n1cnc([N+](=O)[O-])c1,61.1,67,–
COc1cc(C)ccc1S(=O)(=O)n1cnc(C)c1,24,80,–
COc1cc(C)c(C(C)C)cc1S(=O)(=O)n1cnc(C)c1,100,80,Activity [2]: 127%
CCOc1cc(C)c(C(C)C)cc1S(=O)(=O)n1cnc(C)c1,74,70,–
COc1cc(C)c(C(C)C)cc1S(=O)(=O)n1cc(C)cn1,32,–,–
COc1cc(C)c(C(C)C)cc1S(=O)(=O)Nc1ncccc1C,135,17,–
COc1cc(C)c(C(C)C)cc1S(=O)(=O)Nc1ccccc1,47,–,–
CCc1nccn1S(=O)(=O)c1cc(C(C)C)c(C)cc1OC,40,–,–
COc1cc(C)c(C(C)C)cc1S(=O)(=O)Nc1ccccn1,88,8,–
COc1cc(C)c(C(C)C)cc1S(=O)(=O)n1cnc2ccccc21,75,45,–
COc1cc(C)c(C(C)C)cc1S(=O)(=O)N(C)c1ccccc1C,104,100,Activity (Huh-7 [4]): Non-Toxic; inhibition (microRNA 122 [5]): 38%; inhibition (microRNA 122 [6]): 59%; inhibition (HEK293): 50%; inhibition (Huh-7 [7]): Active; inhibition (Huh-7 [8]): 64%; Activity (Hepatitis C virus): 88%; inhibition (Huh-7 [9]): Active; EC50 (microRNA 122 [10]): 11 µM; inhibition (Huh-7 [11]): Active; Activity [2]: 90%; inhibition (microRNA 122 [12]): Active; inhibition (Huh-7 [13]): Active; Activity (Huh-7 [14]): Active; Kd [3]: 439 nM
COc1cc(C)c(C(C)C)cc1S(=O)(=O)Nc1cccc(C)n1,89,2,–
COc1cc(C)c(C(C)C)cc1S(=O)(=O)N(C)c1cccc(C)c1C,80,93,Activity [2]: 225%
COc1cc(C)c(C(C)C)cc1S(=O)(=O)Nc1ccccc1C,32,–,–

# Source: ChEMBL document CHEMBL5150059, “Transcriptional Inhibition of MicroRNA miR-122 by Small Molecules Reduces Hepatitis C Virus Replication in Liver Cells” (J Med Chem, 2022)
